# Compounds with a hit are over-represented: about 12% of the library has one in this group of screens.
# WT yeast gro inh = growth inhibition of WT strain, primary screen, mitochondrial fusion inhibitor project, WT and mutant strains, chemical genetic | AID 1362, 2008 | mitochondrial fusion phenotypic screen | hit rate 2.1% among 190,000 | inhibition, % at 10 µM; in the data active means inhibition above about 58%; tested in S. cerevisiae
# ROMK mod = ROMK potassium channel modulators, primary screen, cell-based, thallium flux, MLSMR library; Tet-inducible ROMK, thallium flux fluorescence; actives lie on both sides; AID 1918, 2009; ATP-sensitive inward rectifier potassium channel 1 (Homo sapiens), P48048; hit rate 2% among 130,000; B-score at 10 µM;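 active means signal ratio slope over the read window, or its plate-corrected B-score, at least 3 SD from the plate mean, either direction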;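 further: B-score of the F/F0 ratio slope over 7 to 12 s after thallium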
# Target sequence (P48048 whole entry, looked up): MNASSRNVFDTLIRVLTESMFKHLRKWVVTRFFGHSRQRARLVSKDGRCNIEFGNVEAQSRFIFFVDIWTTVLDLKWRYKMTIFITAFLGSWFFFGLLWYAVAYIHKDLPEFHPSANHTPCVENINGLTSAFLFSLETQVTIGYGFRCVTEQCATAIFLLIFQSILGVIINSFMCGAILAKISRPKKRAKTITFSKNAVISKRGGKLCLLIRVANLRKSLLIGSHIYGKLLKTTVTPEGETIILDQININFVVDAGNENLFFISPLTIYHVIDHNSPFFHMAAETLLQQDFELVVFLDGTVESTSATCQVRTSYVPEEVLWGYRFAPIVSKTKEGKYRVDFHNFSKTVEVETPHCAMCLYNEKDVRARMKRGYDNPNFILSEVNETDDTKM
# Diaphorase act = compounds boosting diaphorase resazurin reduction – biochemical, uHTS, resorufin fluorescence, counter-screen for diaphorase-coupled primary assays, primary screen. hit rate 0.005% among 190,000. activation factor at 20 µM. Diaphorase/resazurin coupled assay, 16 min; stronger effect = higher value; 1 = vehicle wells, 0 = NADH-free wells;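 active means diaphorase activity raised at least twofold by the compound at 20 µM; inactive means activation factor below 2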
#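 Assay system: Purified diaphorase enzyme from Clostridium kluyveri | Amount: Enzyme 0.07 U/mL final | Dosing: Compound 20 µM once, DMSO 1% | Timing: 16 min reaction at room temperature | Detection: Fluorescence, excitation 544 nm and emission 590 nm | Evaluation: Higher resorufin formation from activation or reduction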
# Diaphorase inh = diaphorase inhibitors and chemical oxidizers, primary screen, counter-screen for diaphorase-coupled primary assays, biochemical, uHTS, resorufin fluorescence; diaphorase resazurin-to-resorufin fluorescence, NADH, 16 min; bacterial (C. kluyveri) enzyme, not human; inhibition, % at 20 µM; hit rate 0.69% among 190,000;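 active means primary screen inhibition at 20 µM above a set limit, cut at about 50% in these data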;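 further: plate controls were DMSO with full reaction for no effect and wells lacking NADH for full effect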
#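 Test system: diaphorase enzyme from Clostridium kluyveri; amount: diaphorase at 0.14 U/mL in enzyme working solution; detection: fluorescence of resorufin formed from resazurin, Ex 544/Em 590 nm; times: reaction incubation of 16 min at room temperature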
# Cl transport mod = KCC2 cotransporter modulators, thallium flux, primary screen, cell-based, HEK293 KCC2, FluoZin-2 fluorescence, MLSMR; Solute carrier family 12 member 5 (Homo sapiens), Q9H2X9; KCC2 cells, thallium flux FluoZin-2 fluorescence; B-score of Tl+ flux slope (higher = more flux/activation; lower = inhibition) at 10 µM; hit rate 2.2% among 190,000;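 active means thallium flux slope and its plate-corrected score both differing from the plate sample mean at a set confidence after two filtering rounds, in either direction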;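 further: slope of fluorescence scaled to starting intensity during 10 to 20 s after thallium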
# Lmaj promast = Leishmania major promastigote growth inhibition, primary screen; Leishmania major promastigotes, resazurin fluorescence viability; AID 1063, 2008; hit rate 9% among 200,000; inhibition, % at 10 µM; in the data active means inhibition above about 50%;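 further: promastigotes grown with compound for 44 hours at 28 °C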
# Active calls of the source: *; . = no result given.
SMILES,WT yeast gro inh,ROMK mod,Diaphorase act,Diaphorase inh,Cl transport mod,Lmaj promast
COc1ccc(S(=O)(=O)NCc2ccccc2)cc1,-30,-1,1.1,-6,-0.46,-7
CC(C)(C)C1CCC(OC(=O)C[N+]2(C)CCCCC2)CC1 (stereo not given),5,0.081,0.9,11,.,75*
Cc1ccc(-n2nc3ccc(NC(=O)/C=C/c4ccco4)cc3n2)cc1,9,-0.04,0.9,14,-0.75,60*
COc1ccc(Cl)cc1S(=O)(=O)N1CCN(Cc2ccc3c(c2)OCO3)CC1,65*,.,0.9,13,-0.78,72*
CC(C)CCNC(=S)Nc1ccccn1,46,0.85,0.9,14,1.7,68*
CCOC(=O)N1CCN(c2cc3[nH]c(=S)[nH]c3cc2F)CC1,3,0.28,0.9,12,.,-5
Cn1cc([N+](=O)[O-])c(C(=O)Nc2ccc(Br)cn2)n1,23,.,0.9,12,0.077,19
N=C1/C(=C\c2ccc(OC(=O)c3ccco3)cc2)C(=O)N=C2SC=NN12,7,-0.12,0.8,23,-1.4,0
Cc1nnc(C)n1/N=C/c1cccn1C,0,-0.068,0.9,13,-1.5,-4
CC(C)Oc1ccc(C(=O)Nc2ccc(C(F)(F)F)n(C)c2=O)cc1,14,.,1,0,0.91,-4
Cc1ccc(S(=O)(=O)N2CCCCC2)cc1NC(=O)COC(=O)C1=COCCO1,-1,-0.16,1.1,-9,0.35,1
Cc1ccc(COc2ccc(/C=N/O)cc2)cc1,-9,-1,0.8,20,-0.82,58*
COc1ccnc(NCc2cccnc2)c1C#N,-10,.,0.8,16,.,-4
CCOc1ccc2nc(NCCCNS(=O)(=O)c3ccccc3)c(C#N)cc2c1,2,0.54,0.7,27,0.12,-3
CCN(CC)CCn1c(=S)[nH]c2cc(Cl)ccc2c1=O,-13,.,0.8,15,25*,12
CCn1c(SCC(N)=O)nc2c(c1=O)C1(CCCC1)Cc1ccccc1-2,9,-1.2,0.7,27,3.6*,3
O=C(Nc1ccccc1C(F)(F)F)c1ccc(CN2CCC(Cc3ccccc3)CC2)cc1,30,.,0.9,13,0.71,64*
Cc1ccc(-n2c(SCC(=O)N3CCCC3)nc3c(c2=O)SCC3)cc1,-15,.,0.8,18,-0.97,-5
C[C@@H](O)C1NC(=O)[C@H](CCCCN)NC(=O)c2cc([N+](=O)[O-])cc(I)c2OCC[C@@H](C(N)=O)NC1=O (stereo not given in full),-14,-0.02,0.9,9,-0.31,-5
COc1ccc(C(=O)NC(=S)NNC(=O)[C@H]2C[C@@H]2c2ccccc2)cc1OC,.,.,.,.,5.8,.
O=C(/C=C/c1ccc(Br)cc1)Nc1ccc(S(=O)(=O)Nc2ncccn2)cc1,-4,0.075,1,5,0.57,52*
COc1ccc(NC(=S)Nc2cc(S(=O)(=O)N3CCCCC3)ccc2OC)cc1,4,-0.64,0.8,17,-0.0062,91*
Cc1onc(C(=O)NN)c1C(=O)Nc1ncc(C(F)(F)F)cc1Cl,-28,-0.18,1,3,0.64,-4
CC(=O)CC(C)(C)NC(C)=S,.,.,.,.,0.7,.
CC(=O)Nc1nc2ccccc2n1Cc1ccccc1Cl,.,.,.,.,-0.68,.
SMILES,WT yeast gro inh,ROMK mod,Diaphorase act,Diaphorase inh,Cl transport mod,Lmaj promast
COc1cccc(-c2csc(N3CCN(C(=O)Nc4ccc(F)cc4)CC3)n2)c1,24,-2.3,0.8,20,0.059,10
CCCSC1=N/C(=C\C=C\c2ccco2)C(=O)S1,20,.,0.5,51*,-0.25,-7
COc1ccccc1N(CC(O)Cn1c2ccccc2c2ccccc21)S(=O)(=O)c1ccccc1 (stereo not given),28,-1.7,0.7,28,0.0047,54*
CN(C(=O)Cc1c[nH]c2ccccc12)C(C(=O)Nc1ccc2c(c1)OCO2)c1ccccc1 (stereo not given),2,-0.2,0.7,30,0.54,61*
COc1cccc(NC(=O)c2ccc(CN3CCN(c4ccccc4)CC3)cc2)c1,-7,-1.4,1.1,-5,-1.7,-4
CCOc1cc(S(=O)(=O)N(Cc2ccccc2)Cc2ccccc2)c(OCC)cc1-n1cnnn1,11,.,0.8,18,.,92*
CCCCCNCc1cccc(Br)c1,15,-0.78,0.9,10,-0.16,75*
Cc1ccc(S(=O)(=O)CCC(=O)OCc2ccccc2F)cc1,-8,0.42,0.8,16,-0.45,-9
Cc1ccccc1NC(=S)NCCc1c[nH]c2ccccc12,-4,-2.2,0.8,15,-0.89,81*
CCCOP(=O)(c1ccc(N(C)C)cc1)C(Nc1ccccc1)c1ccc(N(C)C)cc1 (stereo not given),18,.,1,0,0.28,25
CCCc1nnc(NC(=O)OCC)s1,5,0.72,1,4,0.92,-1
Cc1ccc(CNc2nc(-c3cccs3)nc3ccccc23)cc1,76*,-0.59,0.7,28,1.5,76*
CC1CSc2n(-c3cccc(C(F)(F)F)c3)cc(-c3ccccc3)[n+]21 (stereo not given),-2,-0.63,0.9,10,0.71,87*
O=C(CSc1n[nH]c(-c2ccccc2)n1)Nc1ncc(Br)cc1Br,-2,.,0.4,59*,-0.029,22
O=C(/C=C/c1ccc(-c2ccccc2[N+](=O)[O-])o1)c1ccco1,57,0.32,1,0,-1.7,59*
O=C(Nc1ccc2[nH]ccc2c1)c1ccccc1,.,-0.48,.,.,1.2,.
Cc1cc(=O)c2c(O)c(O)ccc2o1,13,.,0.3,72*,-0.53,1
O=C(CSC1=Nc2ccccc2C2CC=NN12)Nc1ccc2c(c1)OCO2 (stereo not given),29,-1.1,1,2,-0.3,55*
CSc1ccc(/C=C(/NC(=O)c2ccc(C)cc2)C(=O)Nc2cccc(F)c2)cc1,1,.,0.9,7,0.52,-5
Cc1nc2c(N=Nc3ccccc3F)c(N)nn2c(N)c1C#N,4,-0.76,1.1,-7,0.99,14
Cc1cc2oc(=O)cc(CN3CCCc4ccccc43)c2cc1C,7,.,1,1,-0.88,99*
COc1ccc(COCC(O)CN2CC(C)OC(C)C2)cc1OC (stereo not given),-3,-0.18,0.9,11,-0.17,8
